This is a sample that favours compounds with a hit; in the whole collection about 9.4% have one here.
L major viab = Leishmania major promastigote growth inhibition; Leishmania major promastigotes, resazurin fluorescence viability; inhibition, % at 10 µM; 200,000 tested, 9% active; AID 1063; in the data active means inhibition above about 50%;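 further: promastigotes grown with compound for 44 hours at 28 °C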
SKKanGAS inh = SKKanGAS growth inhibition | AID 1662 | S. pyogenes SKKanGAS, kanamycin growth, BacTiter-Glo, 6 h | inhibition, % at 7.5 µM | 300,000 tested, 1.3% active;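 active means mean replicate score, as percent of positive control median, at least 50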;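 further: strain carries kanamycin resistance gene driven by streptokinase promoter and grows in 40 µg/ml kanamycin; loss of luminescence reflects streptokinase promoter inhibition or plain growth inhibition; 0% = median of DMSO wells and 100% = positive control at its reference dose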
CSC inhib = cancer stem cell inhibition; 300,000 tested, 1.1% active; AID 2717; cancer stem cell-like cells viability, luminescence; inhibition, % at 7.5 µM; in the data active means inhibition above about 75%; tested in HMLE shEcad cells
Beta cell apopt = beta cell apoptosis inhibition | INS-1E cytokine-induced death, ATP luminescence, 48 h; percent of positive-control rescue, neutral wells zero | protection from apoptosis, % (concentration not given with the values) | 300,000 tested, 0.8% active | AID 435005;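 active means Every replicate reaches about 75%, or at least half do and their mean reaches it too, limit read from the data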;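 further: 0% = cytokine-treated negative control wells and 100% = positive control rescue; higher means more ATP so stronger rescue from cytokine killing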
Mdm2-MdmX inh = inhibitors of human Mdm2/MdmX interaction; SaOS-2 split-luciferase Mdm2/MdmX complementation, luminescence; 330,000 tested, 3% active; AID 485346; inhibition, % at 8 µM;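 active means inhibition of at least 50% at 8 µM in the primary screen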
Target sequence (O15151 whole entry, looked up): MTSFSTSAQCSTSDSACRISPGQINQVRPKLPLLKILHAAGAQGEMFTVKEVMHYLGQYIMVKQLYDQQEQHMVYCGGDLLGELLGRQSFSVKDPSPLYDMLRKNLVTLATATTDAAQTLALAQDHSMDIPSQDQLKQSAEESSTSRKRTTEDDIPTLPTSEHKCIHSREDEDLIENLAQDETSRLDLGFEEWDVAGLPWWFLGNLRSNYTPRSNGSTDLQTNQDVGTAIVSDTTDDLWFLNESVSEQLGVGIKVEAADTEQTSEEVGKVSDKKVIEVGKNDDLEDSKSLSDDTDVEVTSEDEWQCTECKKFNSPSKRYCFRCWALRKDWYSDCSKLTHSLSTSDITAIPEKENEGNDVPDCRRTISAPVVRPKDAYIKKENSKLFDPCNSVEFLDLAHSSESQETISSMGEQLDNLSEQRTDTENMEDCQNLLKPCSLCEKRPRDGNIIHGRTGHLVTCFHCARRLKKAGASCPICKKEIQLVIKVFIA
Target sequence (Q00987 whole entry, looked up): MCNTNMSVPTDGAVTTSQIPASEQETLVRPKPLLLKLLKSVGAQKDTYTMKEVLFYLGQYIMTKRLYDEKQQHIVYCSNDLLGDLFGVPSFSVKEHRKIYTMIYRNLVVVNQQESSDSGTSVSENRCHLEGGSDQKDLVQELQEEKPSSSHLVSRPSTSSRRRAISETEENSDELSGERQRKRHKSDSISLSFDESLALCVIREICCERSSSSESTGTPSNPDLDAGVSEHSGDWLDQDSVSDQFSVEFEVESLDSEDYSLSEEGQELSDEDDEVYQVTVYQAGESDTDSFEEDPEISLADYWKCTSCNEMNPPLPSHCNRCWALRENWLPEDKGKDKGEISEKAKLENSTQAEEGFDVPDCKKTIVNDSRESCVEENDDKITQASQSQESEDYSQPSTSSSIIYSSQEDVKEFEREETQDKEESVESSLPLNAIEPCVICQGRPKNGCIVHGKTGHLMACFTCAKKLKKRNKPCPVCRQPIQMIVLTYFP
T cruzi repl = T. cruzi replication inhibition; T. cruzi beta-gal in NIH3T3, luminescence, 90 h; inhibition, % (no concentration beside the values); 300,000 tested, 1.4% active;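 active means mean inhibition across valid replicates above about 55%, limit read from the data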;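 further: signal also drops with host cell toxicity which is not excluded here; 0% = plate median of DMSO wells and 100% = zero luminescence signal; higher percent means less beta-gal luminescence so fewer parasites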
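Assay system: NIH/3T3 host cells with β-galactosidase reporter T. cruzi; input: 5,000 host fibroblasts per well; compound: single 50 nL compound addition per well in DMSO; timing: ≥90 h infection period, 3 h prior cell attachment; measured by: GalScreen β-gal luminescence, detergent lysis, 60 min; evaluation: percent inhibition of parasite-derived β-gal signal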
Mdm2-MdmX conf = confirmation of human Mdm2/MdmX interaction inhibitors. shares compounds with Mdm2-MdmX inh. Mdm2-MdmX binding, luminescent assay. inhibition, % at 8 µM. 10,000 tested, 55% active. AID 489028; in the data active means inhibition above about 40%
Full FLuc ctr = inhibits full-length luciferase, flagging false Mdm2/MdmX hits; shares compounds with Mdm2-MdmX inh; SaOS-2 full-length luciferase counterscreen, luminescence; inhibition, % at 8 µM; 6,200 tested, 77% active; AID 504607;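 active means mean inhibition at 8 µM reaching about 37%, which flags the compound as non-specific, limit read from the data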;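 further: p53-null SaOS-2 cells with luciferase driven by a doxycycline-inducible promoter; compound on cells about two nights before reading with doxycycline added after day one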
Numbers without * were called inactive; / = no result given; ! = not active in a repeat.

SMILES | L major viab | SKKanGAS inh | CSC inhib | Beta cell apopt | Mdm2-MdmX inh | T cruzi repl | Mdm2-MdmX conf | Full FLuc ctr
COC(=O)C(Cc1ccccc1)NC(=O)CCNC(=O)c1ccco1 (centres undefined) | / | -4.2 | -6.5 | / | -5.9 | -4.9 | / | /
COc1ccc(Br)cc1CN(C)C(=O)CNC(=O)c1ccc2ccccc2c1 | / | 7.0 | / | -4.3 | -0.7 | 4.1 | / | /
CCCCCCCCCCCCCCCC[N+](C)(C)CCN(Cc1ccc(OC)cc1)c1ncccn1 | / | / | 117.4* | 99.7* | 100.4* | / | 95.8* | 1.0
COC(=O)c1c(C)[nH]c(C(=O)N2CCN(c3ccc(OC)cc3)CC2)c1C | 3.4 | -5.2 | 3.8 | / | / | -6.2 | / | /
C=CCn1c(SCC(=O)Nc2cc(Cl)ccc2C(=O)O)nc2sc(C)c(C)c2c1=O | / | / | 37.7 | -5.1 | 22.8 | / | / | /
COc1ccc(C(CCNCc2ccc(OC(C)C)cc2)c2ccccc2OC)cc1 (centres undefined) | / | -1.0 | 101.2* | 75.8* | 87.0* | 52.2 | 30.8 | 81.9*
CC(=O)N1CCN(S(=O)(=O)c2cccc(C(=O)OCC(=O)N(CCC#N)c3ccc(F)cc3)c2)CC1 | / | / | -2.7 | -7.4 | 0.5 | / | / | /
CC(=O)c1ccc(NC(=O)COC(=O)c2c3c(nc4ccccc24)/C(=C\c2cccs2)CCC3)cc1 | 97.2* | 21.5 | 116.6* | 2.8 | 65.9* | 43.0 | 35.0 | /
COc1ccccc1-n1c(-c2ccccc2)c[n+]2c1CCc1ccccc1-2 | 100.5* | -4.8 | 21.7 | 101.5* | 61.0* | 76.3*! | 47.9*! | 52.1*!
CCn1c(SCC(=O)NCCc2ccccc2)nc2c([nH]c3ccccc32)c1=O | / | -7.9 | 19.2 | 13.5 | 59.1* | 16.7 | 32.3 | /
CC1CCCCN1C(=O)CSc1nc(C2CC2)nc2c1cnn2-c1ccccc1 (centres undefined) | 7.4 | 2.9 | / | / | 53.9* | 28.8 | 9.4 | /
COc1ccccc1N1C(=O)C2C(C(=O)c3ccccc3)=NN(c3ccccc3OC)C2C1=O (centres undefined) | / | 15.5 | -14.2 | 1.2 | 7.1 | 0.9 | / | /
COc1cc(/C=C2/CCC/C(=C\c3cc(O)c(OC)c(Cl)c3)C2=O)cc(Cl)c1O | 91.3* | 42.9 | 118.7* | 8.5 | 95.0* | 11.5 | 80.0* | 51.9*
CCn1c(N2CCN(Cc3ccc([N+](=O)[O-])cc3)CC2)nc2ccccc21 | / | -2.4 | 58.3 | 11.8 | 16.1 | 19.4 | / | /
CC(C)(C)OC(=O)CNC(=O)c1[nH]cnc1C(=O)Nc1ccc(CNC(=O)OC(C)(C)C)cc1 | / | 7.7 | 32.9 | 7.2 | 62.6* | 22.1 | 54.1* | 74.2*
COc1ccc2c(c1)c(C(C)=O)c(C)n2-c1ccc(C(C)=O)cc1 | / | -8.1 | / | / | 61.3* | 1.3 | 60.6* | 40.4*
C(=C\c1nccc2c1[nH]c1ccccc12)/c1ccccc1 | / | 9.2 | 69.7 | 12.7 | 32.0 | 19.1 | / | /
O=C(CCC(=O)N1CCN(Cc2ccc(F)cc2)CC1)Nc1nnc(C2CCCCC2)s1 | / | -2.5 | 8.8 | 2.3 | 13.7 | 12.0 | / | /
Cc1ccc(NC(=O)Nc2nc3ccc(S(C)(=O)=O)cc3s2)cc1 | / | / | / | / | 14.4 | / | / | /
COc1ccc(-c2cc(=O)oc3c(C)c(OCC(=O)Nc4cccnc4)ccc23)cc1 | / | 2.8 | 30.9 | -1.6 | 51.4* | -1.7 | -7.3 | /
CCOC(=O)C1CCN(C(=O)c2ccc(OCC(=O)Nc3ccc(OCC)cc3)c(OC)c2)CC1 | / | 22.2 | -1.8 | -0.5 | -4.0 | -2.8 | / | /
COc1ccc(CCNC(=O)COc2ccc(N(C)S(=O)(=O)c3ccc(C)cc3)cc2)cc1 | 5.6 | -5.2 | -9.5 | -11.0 | 13.1 | 27.7 | / | /
Fc1ccc(-c2nnc3ccc(N4CCCC4)nn23)cc1 | 5.9 | -3.2 | -2.3 | / | 5.1 | 3.6 | / | /
Cc1ccc(Sc2c(C=O)c3ccccc3n2C)cc1 | -4.8 | 31.7 | -4.0 | -7.2 | 81.2* | 7.2 | 70.6* | 53.1*
COc1ccc(N2CCN(C(=O)c3ccc(Br)cc3)CC2)c([N+](=O)[O-])c1 | -0.2 | 7.0 | 20.3 | -4.8 | 10.7 | 14.3 | / | /
SMILES | L major viab | SKKanGAS inh | CSC inhib | Beta cell apopt | Mdm2-MdmX inh | T cruzi repl | Mdm2-MdmX conf | Full FLuc ctr
C=CC[C@@H](CC(=O)N[C@H](CO)Cc1ccccc1)C(=O)N[C@H](COC(=O)[C@@H](CC=C)Cc1ccc(F)cc1)Cc1c[nH]c2ccccc12 | / | / | -2.4 | 30.4 | 81.1* | / | 49.4* | 37.0*
CCOc1ccc(-c2nc(N)ncc2Oc2cccc(OC)c2)c(O)c1 | 36.4 | 8.6 | -8.4 | -17.7 | 65.9* | 26.5 | 41.6* | 61.8*
CC(=O)c1sc(NC(=O)C2CCN(C(=O)c3ccc(F)cc3)CC2)nc1-c1ccccc1 | / | -11.9 | -0.1 | / | -7.1 | 47.1 | / | /
O=C1c2ccccc2-c2onc3ccc(NCc4ccco4)c1c23 | -2.4 | 23.3 | 50.5 | 43.6 | 58.0* | 13.9 | 25.2 | /
COc1ccc(-c2csc3ncnc(NCCO)c23)cc1 | / | 5.3 | -8.8 | 2.9 | 70.6* | -24.8 | 59.2* | 26.2
CCOC(=O)c1c(C)n(-c2ccc(F)cc2)c2ccc(O)cc12 | / | -5.3 | -2.3 | / | 11.1 | 9.1 | / | /
Cc1ccc(CSc2nccc(-c3c(C)nc4ccccn34)n2)cc1 | / | 9.0 | 52.9 | 7.9 | 66.1* | -17.6 | 45.9* | 52.7*
Brc1ccc2ncnc(NCc3ccco3)c2c1 | 55.0* | 12.8 | 3.4 | 3.4 | 56.9* | 13.6 | 22.2 | /
CCC(C)(C)n1nnnc1C(C(C)C)N(Cc1ccco1)Cc1cc2cc3c(cc2[nH]c1=O)OCO3 (centres undefined) | 30.2 | -0.2 | 13.3 | -9.3 | -6.3 | 1.7 | / | /
CCn1c(SCC(=O)NC2CCCCC2)nnc1-c1ccco1 | / | -3.2 | / | -2.9 | -5.7 | 3.3 | / | /
COC(=O)c1ccc(NC(=O)Nc2ccc(F)cc2)cc1 | -7.8 | 2.4 | 3.6 | 8.3 | -32.1 | 4.6 | / | /
COC(=O)c1ccc(CSC2=NC[C@@H]3[C@@H]4C(=O)N(Cc5ccccc5)C(=O)[C@@H]4[C@](Cc4ccccc4)(C(=O)OC)N23)cc1 | / | / | / | / | 49.3 | / | / | /
CC1(C)N=C(SCC(=O)Nc2ccc(Cl)cc2)C(c2ccc(Cl)cc2)=N1 | 30.6 | 0.4 | 38.7 | -17.4 | 55.9* | 42.0 | 12.8 | /
O=C1CC2(CCN(C(=O)c3ccccc3Cl)CC2)Oc2ccccc21 | / | -6.7 | -9.8 | -0.5 | 16.7 | -2.0 | / | /
COc1cccc(-c2sc3ccc(OC)cc3c2-c2ccc(OCCN3CCCC3)cc2)c1 | / | / | / | / | 69.3* | / | 33.0 | 27.8
CCCc1ccc(C(=O)CCC(=O)NNC(=O)c2ccncc2)cc1 | / | -13.3 | -4.3 | -0.8 | 3.5 | 5.3 | / | /
COc1cccc(-c2sc3cc(OC)c(OC)cc3c2-c2ccc(OCCN3CCCCC3)cc2)c1 | / | / | / | / | 78.3* | / | 23.4 | /
O=C(CCc1nc(-c2ccccc2F)no1)Nc1ccc(Oc2ccccc2)cc1 | 8.4 | 18.6 | 56.9 | 0.7 | 61.4* | 0.7 | 23.1 | 52.1*
CCOC(=O)c1c(C)n(-c2ccc(C)cc2)c2ccc(O)c(CN(C)C)c12 | 98.6* | / | 1.4 | 44.7 | 54.5* | 26.3 | 39.5 | 66.1*
CCc1sc2nc(SCC(=O)Nc3cc(C)on3)n(-c3cccc(OC)c3)c(=O)c2c1C | 3.6 | 5.8 | 13.7 | 46.3 | 91.6* | -3.7 | 65.6* | 76.7*

Bioassay records as filed in PubChem.
